Test results from ChEMBL document CHEMBL3351896, “Small Molecule that Reverses Dexamethasone Resistance in T-cell Acute Lymphoblastic Leukemia (T-ALL)” (ACS Med Chem Lett, 2014).
The source made the active and inactive calls. The calls are words filed in the database; no cut-off is given here.

Legend:
Type in all cases: functional, cell-based
[1] = Growth inhibition of human CUTLL1 cells in presence of 1 uM dexamethasone after 48 hrs by alamar blue assay; details: CUTLL1, 48 h
Summary of the method: (§1)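 CUTLL1 cells given compound alone or with dexamethasone 1 μM. Growth inhibition measured by alamar blue after 48 h.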

[2] = Growth inhibition of human CUTLL1 cells in absence of 1 uM dexamethasone after 48 hrs by alamar blue assay; details: CUTLL1, 48 h; summary of the method: as §1
CUTLL1 [3] = test: Induction of PARP1 cleavage in human CUTLL1 cells at 25 uM after 24 hrs by western blotting method
Summary of the method: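 CUTLL1 cells exposed 24 h to compound (25 μM) alone, with 1 μM dexamethasone, or with dexamethasone plus 1 μM RU486. Apoptosis read as cleaved PARP by Western blot, quantified as fold change.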

CUTLL1 [4] = test: Growth inhibition of human CUTLL1 cells at 50 uM in presence of erastin after 48 hrs by alamar blue assay
CUTLL1 [5] = test: Potentiation of dexamethasone-induced cytotoxicity against human CUTLL1 cells with high GR expression levels at 50 uM after 48 hrs by alamar blue assay
Summary of the method: (§2)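 Human CUTLL1 T-ALL cells engineered to express high (overexpressed) or low (knockdown) glucocorticoid receptor levels. Exposed to compound alone or with 1 μM dexamethasone. Alamar blue growth inhibition read after 48 h.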

CUTLL1 [6] = test: Potentiation of dexamethasone-induced cytotoxicity against human CUTLL1 cells with low GR expression levels at 50 uM after 48 hrs by alamar blue assay; summary of the method: as §2
CUTLL1 [7] = test: Increase in GR expression in human CUTLL1 cells at 25 to 50 uM in presence of 1 uM dexamethasone after 24 hrs by Western blotting method
Summary of the method: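 CUTLL1 cells exposed to compound (25 or 50 μM) alone, with 1 μM dexamethasone, or with dexamethasone plus 1 μM RU486, for 6 or 24 h. GR measured as protein by Western blot and as transcript by RT-qPCR.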

CUTLL1 [8] = test: Increase in GR expression in human CUTLL1 cells at < 25 uM after 24 hrs by Western blotting method
CUTLL1 [9] = test: Increase in GR expression in human CUTLL1 cells at < 25 uM after 24 hrs by RT-qPCR method
CUTLL1 [10] = test: Effect on ZFP36L2 gene expression in human CUTLL1 cells in presence of 1 uM dexamethasone at 30 uM after 24 hrs by microarray method
Summary of the method: (§3)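 Human CUTLL1 T-ALL cells exposed for 24 h to vehicle (DMSO), dexamethasone alone (1 μM), test compound alone (30 μM), or dexamethasone 1 μM plus compound 30 μM, each in triplicate. Expression profiled by microarray. Glucocorticoid-regulated gene sets from ALL patients on glucocorticoid therapy scored by GSEA. Leading-edge genes compared between the combination and dexamethasone alone.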

CUTLL1 [11] = test: Effect on SMAP2 gene expression in human CUTLL1 cells in presence of 1 uM dexamethasone at 30 uM after 24 hrs by microarray method; summary of the method: as §3
CUTLL1 [12] = test: Effect on PFAS gene expression in human CUTLL1 cells in presence of 1 uM dexamethasone at 30 uM after 24 hrs by microarray method; summary of the method: as §3
CUTLL1 [13] = test: Effect on TWISTNB gene expression in human CUTLL1 cells in presence of 1 uM dexamethasone at 30 uM after 24 hrs by microarray method; summary of the method: as §3
CUTLL1 [14] = test: Effect on TSR1 gene expression in human CUTLL1 cells in presence of 1 uM dexamethasone at 30 uM after 24 hrs by microarray method; summary of the method: as §3
CUTLL1 [15] = test: Effect on SMC2 gene expression in human CUTLL1 cells in presence of 1 uM dexamethasone at 30 uM after 24 hrs by microarray method; summary of the method: as §3
CUTLL1 [16] = test: Effect on CHEK1 gene expression in human CUTLL1 cells in presence of 1 uM dexamethasone at 30 uM after 24 hrs by microarray method
Summary of the method: (§4)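 CUTLL1 T-ALL cells exposed 24 h to vehicle (DMSO), dexamethasone alone (1 μM), test agent alone (30 μM), or dexamethasone (1 μM) plus test agent (30 μM), in triplicate. Expression profiled by microarray. Leading-edge genes from GSEA were compared between the dexamethasone-plus-agent and dexamethasone-alone groups, using glucocorticoid-regulated gene sets from ALL patients on glucocorticoid therapy.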

CUTLL1 [17] = test: Effect on HELLS gene expression in human CUTLL1 cells in presence of 1 uM dexamethasone at 30 uM after 24 hrs by microarray method; summary of the method: as §4
CUTLL1 [18] = test: Effect on BYSL gene expression in human CUTLL1 cells in presence of 1 uM dexamethasone at 30 uM after 24 hrs by microarray method; summary of the method: as §4
CUTLL1 [19] = test: Effect on FEN1 gene expression in human CUTLL1 cells in presence of 1 uM dexamethasone at 30 uM after 24 hrs by microarray method; summary of the method: as §4
CUTLL1 [20] = test: Effect on MCM4 gene expression in human CUTLL1 cells in presence of 1 uM dexamethasone at 30 uM after 24 hrs by microarray method; summary of the method: as §4
CUTLL1 [21] = test: Effect on CDC45 gene expression in human CUTLL1 cells in presence of 1 uM dexamethasone at 30 uM after 24 hrs by microarray method; summary of the method: as §4
CUTLL1 [22] = test: Effect on TK1 gene expression in human CUTLL1 cells in presence of 1 uM dexamethasone at 30 uM after 24 hrs by microarray method; summary of the method: as §3
CUTLL1 [23] = test: Effect on TSC22D3 gene expression in human CUTLL1 cells in absence of 1 uM dexamethasone at 30 uM after 24 hrs by microarray method; summary of the method: as §3
CUTLL1 [24] = test: Effect on LILRB3 gene expression in human CUTLL1 cells in absence of 1 uM dexamethasone at 30 uM after 24 hrs by microarray method; summary of the method: as §4
CUTLL1 [25] = test: Effect on SMAP2 gene expression in human CUTLL1 cells in absence of 1 uM dexamethasone at 30 uM after 24 hrs by microarray method; summary of the method: as §3
CUTLL1 [26] = test: Effect on GGNBP2 gene expression in human CUTLL1 cells in absence of 1 uM dexamethasone at 30 uM after 24 hrs by microarray method; summary of the method: as §4
CUTLL1 [27] = test: Effect on RAD51AP1 gene expression in human CUTLL1 cells in absence of 1 uM dexamethasone at 30 uM after 24 hrs by microarray method; summary of the method: as §3
CUTLL1 [28] = test: Effect on MCM10 gene expression in human CUTLL1 cells in absence of 1 uM dexamethasone at 30 uM after 24 hrs by microarray method; summary of the method: as §4
CUTLL1 [29] = test: Effect on RUVBL1 gene expression in human CUTLL1 cells in absence of 1 uM dexamethasone at 30 uM after 24 hrs by microarray method; summary of the method: as §3
CUTLL1 [30] = test: Effect on CHAF1A gene expression in human CUTLL1 cells in absence of 1 uM dexamethasone at 30 uM after 24 hrs by microarray method; summary of the method: as §4
CUTLL1 [31] = test: Effect on E2F7 gene expression in human CUTLL1 cells in absence of 1 uM dexamethasone at 30 uM after 24 hrs by microarray method; summary of the method: as §4
CUTLL1 [32] = test: Effect on GINS2 gene expression in human CUTLL1 cells in absence of 1 uM dexamethasone at 30 uM after 24 hrs by microarray method; summary of the method: as §4
CUTLL1 [33] = test: Effect on MCM4 gene expression in human CUTLL1 cells in absence of 1 uM dexamethasone at 30 uM after 24 hrs by microarray method; summary of the method: as §4

For `Nc1ncc(-c2ccncc2)c(C2CC2)n1`, the EC50 [1] was 28 µM, the EC50 [2] was at least 100 µM and the Activity (CUTLL1 [3]) was “inactive”. For the same compound, the “growth inhibition (GI)” value (CUTLL1 [4]) was “inactive”, the Activity (CUTLL1 [5]) was “Active” and the Activity (CUTLL1 [6]) was “Active”. For the same compound, the Activity (CUTLL1 [7]) was “Active”, the Activity (CUTLL1 [8]) was “inactive” and the Activity (CUTLL1 [9]) was “inactive”. The Activity (CUTLL1 [10]) was “Active”, the Activity (CUTLL1 [11]) was “Active” and the Activity (CUTLL1 [12]) was “Active”. The Activity (CUTLL1 [13]) was “Active”, the Activity (CUTLL1 [14]) was “Active” and the Activity (CUTLL1 [15]) was “Active”. For the same compound, the Activity (CUTLL1 [16]) was “Active”, the Activity (CUTLL1 [17]) was “Active” and the Activity (CUTLL1 [18]) was “Active”. For the same compound, the Activity (CUTLL1 [19]) was “Active”, the Activity (CUTLL1 [20]) was “Active” and the Activity (CUTLL1 [21]) was “Active”. The Activity (CUTLL1 [22]) was “Active”, the Activity (CUTLL1 [23]) was “inactive” and the Activity (CUTLL1 [24]) was “inactive”. The Activity (CUTLL1 [25]) was “inactive”, the Activity (CUTLL1 [26]) was “inactive” and the Activity (CUTLL1 [27]) was “inactive”. For the same compound, the Activity (CUTLL1 [28]) was “inactive”, the Activity (CUTLL1 [29]) was “inactive” and the Activity (CUTLL1 [30]) was “inactive”. The Activity (CUTLL1 [31]) was “inactive”, the Activity (CUTLL1 [32]) was “inactive” and the Activity (CUTLL1 [33]) was “inactive”.
